In ChEMBL document CHEMBL1129477, “Structure-activity relationships of the quinolone antibacterials against mycobacteria: effect of structural changes at N-1 and C-7” (J Med Chem, 1996):
Values after ≈ are worked out from the molar mass of the structure shown.

Columns and labels:
Type in all cases: functional
[1] = system: Mycolicibacterium smegmatis; assay: Anti-bacterial activity tested against Mycobacterium smegmatis (ATCG 19420)
Staphylococcus aureus = assay: Anti-bacterial activity was tested against Gram-positive SA-13 bacterium
How it was run: (§1)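 Standard microtitration MIC determination (µg/mL) against four representative Gram-negative and Gram-positive bacterial strains.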

Pseudomonas aeruginosa = assay: Anti-bacterial activity tested against Gram-negative PA-7 bacterium; how it was run: as §1
[2] = system: Mycolicibacterium fortuitum; assay: Anti-bacterial activity tested against Mycobacterium fortuitum (ATCG 6841)
Streptococcus pyogenes = assay: Anti-bacterial activity tested against Gram-positive SP1-1 bacterium; how it was run: as §1
Escherichia coli = assay: Anti-bacterial activity was tested against Gram-negative EC-1 bacterium; how it was run: as §1

| SMILES | MIC [1] [µg/mL] | MIC (Staphylococcus aureus) [µg/mL] | MIC (Pseudomonas aeruginosa) [µg/mL] | MIC [2] [µg/mL] | MIC (Streptococcus pyogenes) [µg/mL] | MIC (Escherichia coli) [µg/mL] |
| --- | --- | --- | --- | --- | --- | --- |
| CNCC1CCN(c2cc3c(cc2F)c(=O)c(C(=O)O)cn3C2CCC2)C1 (stereo not drawn) | 4 (≈ 10.7 µM) | 0.8 (≈ 2.14 µM) | 3.1 (≈ 8.3 µM) | 2 (≈ 5.36 µM) | 1.6 (≈ 4.28 µM) | 0.8 (≈ 2.14 µM) |
| CC1CN(c2cc3c(cc2F)c(=O)c(C(=O)O)cn3-c2ccc(F)cc2F)CC(C)N1 (stereo not drawn) | 0.5 (≈ 1.16 µM) | 0.4 (≈ 0.927 µM) | 0.8 (≈ 1.85 µM) | 0.25 (≈ 0.579 µM) | 0.8 (≈ 1.85 µM) | 0.4 (≈ 0.927 µM) |
| CCn1cc(C(=O)O)c(=O)c2cc(F)c(N3CCNCC3)cc21 [NORFLOXACIN] | 2 (≈ 6.26 µM) | 3.1 (≈ 9.71 µM) | 0.8 (≈ 2.51 µM) | 0.5 (≈ 1.57 µM) | > 3.1 | 0.1 (≈ 0.313 µM) |
| CC1CN(c2cc3c(cc2F)c(=O)c(C(=O)O)cn3C(C)(C)C)CC(C)N1 (stereo not drawn) | 0.06 (≈ 0.16 µM) | 0.4 (≈ 1.07 µM) | 1.6 (≈ 4.26 µM) | 0.06 (≈ 0.16 µM) | > 3.1 | 0.2 (≈ 0.533 µM) |
| CC1(CN)CCN(c2cc3c(cc2F)c(=O)c(C(=O)O)cn3C2CC2)C1 (stereo not drawn) | 0.06 (≈ 0.167 µM) | 0.1 (≈ 0.278 µM) | 0.4 (≈ 1.11 µM) | < 0.03 | 0.05 (≈ 0.139 µM) | 0.4 (≈ 1.11 µM) |
| CCN1CCN(c2cc3c(cc2F)c(=O)c(C(=O)O)cn3C(C)(C)C)CC1 | 0.13 (≈ 0.346 µM) | 0.2 (≈ 0.533 µM) | 1.6 (≈ 4.26 µM) | 0.13 (≈ 0.346 µM) | > 3.1 | 0.2 (≈ 0.533 µM) |
| CCC1CN(c2cc3c(cc2F)c(=O)c(C(=O)O)cn3C2CC2)CCN1 (stereo not drawn) | 0.25 (≈ 0.696 µM) | 0.8 (≈ 2.23 µM) | 0.8 (≈ 2.23 µM) | 0.13 (≈ 0.362 µM) | 0.8 (≈ 2.23 µM) | 0.1 (≈ 0.278 µM) |
| CC(C)(C)n1cc(C(=O)O)c(=O)c2cc(F)c(N3CCC(N)C3)cc21 (stereo not drawn) | 0.13 (≈ 0.374 µM) | 0.4 (≈ 1.15 µM) | 0.4 (≈ 1.15 µM) | 0.06 (≈ 0.173 µM) | 0.4 (≈ 1.15 µM) | 0.2 (≈ 0.576 µM) |
| CC(C)N1CCN(c2cc3c(cc2F)c(=O)c(C(=O)O)cn3-c2ccc(F)cc2F)CC1 | 1 (≈ 2.24 µM) | 0.4 (≈ 0.898 µM) | 3.1 (≈ 6.96 µM) | 0.5 (≈ 1.12 µM) | 3.1 (≈ 6.96 µM) | 0.8 (≈ 1.8 µM) |
| O=C(O)c1cn(C2CCC2)c2cc(N3CCNCC3)c(F)cc2c1=O | 2 (≈ 5.79 µM) | 3.1 (≈ 8.98 µM) | 1.6 (≈ 4.63 µM) | 0.5 (≈ 1.45 µM) | > 3.1 | 0.4 (≈ 1.16 µM) |
| CNCC1CCN(c2cc3c(cc2F)c(=O)c(C(=O)O)cn3C(C)(C)C)C1 (stereo not drawn) | 0.25 (≈ 0.666 µM) | 0.2 (≈ 0.533 µM) | 1.6 (≈ 4.26 µM) | 0.13 (≈ 0.346 µM) | 0.2 (≈ 0.533 µM) | 0.4 (≈ 1.07 µM) |
| CCn1cc(C(=O)O)c(=O)c2cc(F)c(N3CCC(N)C3)cc21 (stereo not drawn) | 4 (≈ 12.5 µM) | 1.6 (≈ 5.01 µM) | 0.8 (≈ 2.51 µM) | 1 (≈ 3.13 µM) | 0.8 (≈ 2.51 µM) | 0.4 (≈ 1.25 µM) |
| CCn1cc(C(=O)O)c(=O)c2cc(F)c(N3CC(C)NC(C)C3)cc21 (stereo not drawn) | 1 (≈ 2.88 µM) | 0.8 (≈ 2.3 µM) | 3.1 (≈ 8.92 µM) | 0.13 (≈ 0.374 µM) | > 3.1 | 0.4 (≈ 1.15 µM) |
| CC(C)N1CCN(c2cc3c(cc2F)c(=O)c(C(=O)O)cn3C2CC2)CC1 | 0.25 (≈ 0.669 µM) | 0.2 (≈ 0.536 µM) | 1.6 (≈ 4.28 µM) | 0.25 (≈ 0.669 µM) | 0.8 (≈ 2.14 µM) | 0.1 (≈ 0.268 µM) |
| CC(C)n1cc(C(=O)O)c(=O)c2cc(F)c(N3CCC(N)C3)cc21 (stereo not drawn) | 2 (≈ 6 µM) | 3.1 (≈ 9.3 µM) | 1.6 (≈ 4.8 µM) | 1 (≈ 3 µM) | > 3.1 | 0.8 (≈ 2.4 µM) |
| CCN1CCN(c2cc3c(cc2F)c(=O)c(C(=O)O)cn3C2CCC2)CC1 | 2 (≈ 5.36 µM) | 3.1 (≈ 8.3 µM) | > 3.1 | 0.5 (≈ 1.34 µM) | > 3.1 | 0.8 (≈ 2.14 µM) |
| CCn1cc(C(=O)O)c(=O)c2cc(F)c(N3CCC(CNC)C3)cc21 (stereo not drawn) | 8 (≈ 23 µM) | 1.6 (≈ 4.61 µM) | > 3.1 | 2 (≈ 5.76 µM) | 0.4 (≈ 1.15 µM) | 3.1 (≈ 8.92 µM) |
| CC1CN(c2cc3c(cc2F)c(=O)c(C(=O)O)cn3C(C)(C)C)CCN1 (stereo not drawn) | 0.06 (≈ 0.166 µM) | 0.4 (≈ 1.11 µM) | 0.8 (≈ 2.21 µM) | 0.03 (≈ 0.083 µM) | > 3.1 | 0.1 (≈ 0.277 µM) |
| CNCC1CCN(c2cc3c(cc2F)c(=O)c(C(=O)O)cn3C2CC2)C1 (stereo not drawn) | 0.5 (≈ 1.39 µM) | 0.2 (≈ 0.556 µM) | 0.8 (≈ 2.23 µM) | 0.25 (≈ 0.696 µM) | 0.1 (≈ 0.278 µM) | 0.2 (≈ 0.556 µM) |
| CN(C)CC1CCN(c2cc3c(cc2F)c(=O)c(C(=O)O)cn3C2CC2)C1 (stereo not drawn) | 0.5 (≈ 1.34 µM) | 0.2 (≈ 0.536 µM) | 0.8 (≈ 2.14 µM) | 0.13 (≈ 0.348 µM) | 0.2 (≈ 0.536 µM) | 0.2 (≈ 0.536 µM) |
| CC1CN(c2cc3c(cc2F)c(=O)c(C(=O)O)cn3C2CC2)CCN1 (stereo not drawn) | 0.25 (≈ 0.724 µM) | 0.8 (≈ 2.32 µM) | 0.2 (≈ 0.579 µM) | 0.06 (≈ 0.174 µM) | 0.8 (≈ 2.32 µM) | 0.05 (≈ 0.145 µM) |
| CCN1CCN(c2cc3c(cc2F)c(=O)c(C(=O)O)cn3C(C)C)CC1 | 4 (≈ 11.1 µM) | 3.1 (≈ 8.58 µM) | > 3.1 | 1 (≈ 2.77 µM) | > 3.1 | 1.6 (≈ 4.43 µM) |
| CN1CCN(c2cc3c(cc2F)c(=O)c(C(=O)O)cn3C2CC2)CC1 | 0.25 (≈ 0.724 µM) | 0.2 (≈ 0.579 µM) | 0.4 (≈ 1.16 µM) | 0.06 (≈ 0.174 µM) | 1.6 (≈ 4.63 µM) | 0.05 (≈ 0.145 µM) |
| NC1CCN(c2cc3c(cc2F)c(=O)c(C(=O)O)cn3-c2ccc(F)cc2F)C1 (stereo not drawn) | 0.13 (≈ 0.322 µM) | 0.05 (≈ 0.124 µM) | 0.2 (≈ 0.496 µM) | 0.13 (≈ 0.322 µM) | 0.1 (≈ 0.248 µM) | 0.03 (≈ 0.0744 µM) |
| CCCCN1CCN(c2cc3c(cc2F)c(=O)c(C(=O)O)cn3C2CC2)CC1 | 0.5 (≈ 1.29 µM) | 0.4 (≈ 1.03 µM) | 1.6 (≈ 4.13 µM) | 1 (≈ 2.58 µM) | > 3.1 | 0.1 (≈ 0.258 µM) |
| CC(C)n1cc(C(=O)O)c(=O)c2cc(F)c(N3CCNCC3)cc21 | 4 (≈ 12 µM) | > 3.1 | 1.6 (≈ 4.8 µM) | 1 (≈ 3 µM) | > 3.1 | 0.8 (≈ 2.4 µM) |
| CC1CN(c2cc3c(cc2F)c(=O)c(C(=O)O)cn3C2CCC2)CCN1 (stereo not drawn) | 1 (≈ 2.78 µM) | 3.1 (≈ 8.63 µM) | 1.6 (≈ 4.45 µM) | 0.25 (≈ 0.696 µM) | > 3.1 | 0.4 (≈ 1.11 µM) |
| CCN1CCN(c2cc3c(cc2F)c(=O)c(C(=O)O)cn3CC)CC1 | 0.5 (≈ 1.44 µM) | 0.2 (≈ 0.576 µM) | 1.6 (≈ 4.61 µM) | 0.25 (≈ 0.72 µM) | 3.1 (≈ 8.92 µM) | 0.1 (≈ 0.288 µM) |
